From ChEMBL document CHEMBL1138711, “1,2,3,4-Tetrahydroquinoline-containing alphaVbeta3 integrin antagonists with enhanced oral bioavailability” (Bioorg Med Chem Lett, 2004) come the findings set out here.

A short description of data set [1]: Oral bioavailability in rat. It counts as ADME, organism-based. Conditions: in vivo. The method, boiled down: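 Rats dosed orally at 10 mg/kg (N = 4) and intravenously at 2 mg/kg (N = 4) unless otherwise noted. The oral vehicle was D5W (5% dextrose) adjusted to pH 2 with 0.1 N HCl. Plasma drug levels were measured by LC/MS, and bioavailability was derived by comparing oral with intravenous exposure.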

The target of a further data set is Integrin alpha-V/beta-5 (Homo sapiens, UniProt P06756+P18084). Description: Inhibitory concentration for human vitronectin binding to immobilized alphaV-beta5 integrin. It counts as protein-complex assay.
The target in data set [2] is Integrin alpha-IIb/beta-3 (Homo sapiens, UniProt P05106+P08514). Description: Inhibitory concentration for biotinylated fibrinogen binding to immobilized alpha IIb beta-3 integrin. In kind it is protein-complex assay.
The target in the next data set is Integrin alpha-V/beta-3 (Homo sapiens, UniProt P05106+P06756). Description: Inhibitory concentration for human vitronectin binding to immobilized alphaV-beta3 integrin. In kind it is protein-complex assay.
Data set [3] is described as follows: Plasma half-life when administered perorally at 30 mg/kg dose. In kind it is ADME, organism-based. Also on record: dose 30 mg/kg, route oral. Conditions: rat, po.
A short description of data set [4]: Maximum plasma concentration when administered perorally at 30 mg/kg dose. Conditions: rat, po. On the set-up: dose 30 mg/kg, route oral. It counts as ADME, organism-based.
Data set [5] is described as follows: Time to reach maximum plasma concentration when administered perorally at 15 mg/kg dose in rat. It counts as ADME, organism-based. Also on record: dose 15 mg/kg, route oral. As to conditions: po.
Data set [6] in a line: Maximum plasma concentration when administered perorally at 15 mg/kg dose in rat. Also on record: dose 15 mg/kg, route oral. As to conditions: po. It counts as ADME, organism-based.
Data set [7] in a line: Plasma half-life when administered perorally at 10 mg/kg dose. Conditions: rat, in vivo, po.

Chain of Integrin alpha-V/beta-3 (P05106 27-788 limits assumed): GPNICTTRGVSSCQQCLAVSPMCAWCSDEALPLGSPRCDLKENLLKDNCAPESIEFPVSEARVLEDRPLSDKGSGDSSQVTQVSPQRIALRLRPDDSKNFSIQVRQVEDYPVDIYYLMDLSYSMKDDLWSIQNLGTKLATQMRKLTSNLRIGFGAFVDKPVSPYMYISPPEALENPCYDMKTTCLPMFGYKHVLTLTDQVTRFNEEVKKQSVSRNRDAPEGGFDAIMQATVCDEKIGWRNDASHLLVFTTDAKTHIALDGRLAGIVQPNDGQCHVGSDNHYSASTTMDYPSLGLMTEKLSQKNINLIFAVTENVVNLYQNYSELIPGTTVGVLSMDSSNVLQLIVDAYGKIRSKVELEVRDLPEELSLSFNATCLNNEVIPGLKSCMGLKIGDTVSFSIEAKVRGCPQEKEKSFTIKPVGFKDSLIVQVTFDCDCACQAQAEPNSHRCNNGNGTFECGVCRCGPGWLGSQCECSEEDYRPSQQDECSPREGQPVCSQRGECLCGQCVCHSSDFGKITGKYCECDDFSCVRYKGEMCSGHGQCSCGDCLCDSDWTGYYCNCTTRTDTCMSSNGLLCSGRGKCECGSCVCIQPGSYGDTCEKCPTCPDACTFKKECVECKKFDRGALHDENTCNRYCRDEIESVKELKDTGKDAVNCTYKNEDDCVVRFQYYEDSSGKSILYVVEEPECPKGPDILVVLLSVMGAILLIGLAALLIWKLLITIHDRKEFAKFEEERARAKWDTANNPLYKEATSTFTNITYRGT
Chain of Integrin alpha-V/beta-3 (P06756 31-889 limits assumed): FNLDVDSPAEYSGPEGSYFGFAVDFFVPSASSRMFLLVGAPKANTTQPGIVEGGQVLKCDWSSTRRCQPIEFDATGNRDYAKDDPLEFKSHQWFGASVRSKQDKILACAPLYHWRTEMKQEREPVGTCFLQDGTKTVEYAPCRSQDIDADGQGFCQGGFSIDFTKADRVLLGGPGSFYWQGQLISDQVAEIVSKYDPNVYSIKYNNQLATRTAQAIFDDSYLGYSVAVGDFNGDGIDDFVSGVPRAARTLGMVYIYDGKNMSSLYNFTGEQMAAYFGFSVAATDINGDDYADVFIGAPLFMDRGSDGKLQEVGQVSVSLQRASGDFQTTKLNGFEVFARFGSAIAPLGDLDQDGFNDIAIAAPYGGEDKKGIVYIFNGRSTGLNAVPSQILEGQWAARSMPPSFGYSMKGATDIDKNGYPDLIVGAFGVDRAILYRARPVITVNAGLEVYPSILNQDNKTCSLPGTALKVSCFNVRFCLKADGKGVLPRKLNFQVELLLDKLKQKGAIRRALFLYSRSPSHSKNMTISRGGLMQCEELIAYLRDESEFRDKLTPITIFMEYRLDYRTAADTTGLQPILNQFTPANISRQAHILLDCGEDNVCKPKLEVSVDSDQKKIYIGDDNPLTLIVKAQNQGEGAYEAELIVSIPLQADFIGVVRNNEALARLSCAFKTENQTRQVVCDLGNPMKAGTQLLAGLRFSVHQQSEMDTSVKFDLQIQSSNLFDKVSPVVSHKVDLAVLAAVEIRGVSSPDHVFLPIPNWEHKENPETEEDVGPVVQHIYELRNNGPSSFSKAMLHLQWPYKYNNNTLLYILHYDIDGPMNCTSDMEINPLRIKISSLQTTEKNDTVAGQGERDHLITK
Chain of Integrin alpha-V/beta-3 (P06756 891-1048 limits assumed): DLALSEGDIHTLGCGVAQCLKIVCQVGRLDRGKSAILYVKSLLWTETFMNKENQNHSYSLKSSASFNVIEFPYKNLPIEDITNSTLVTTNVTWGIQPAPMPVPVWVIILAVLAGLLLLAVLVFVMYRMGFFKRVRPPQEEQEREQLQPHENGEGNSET
Chain of Integrin alpha-IIb/beta-3 (P05106 27-788 limits assumed): as the sequence (P05106 27-788 limits assumed) above
Chain of Integrin alpha-IIb/beta-3 (P08514 32-887 limits assumed): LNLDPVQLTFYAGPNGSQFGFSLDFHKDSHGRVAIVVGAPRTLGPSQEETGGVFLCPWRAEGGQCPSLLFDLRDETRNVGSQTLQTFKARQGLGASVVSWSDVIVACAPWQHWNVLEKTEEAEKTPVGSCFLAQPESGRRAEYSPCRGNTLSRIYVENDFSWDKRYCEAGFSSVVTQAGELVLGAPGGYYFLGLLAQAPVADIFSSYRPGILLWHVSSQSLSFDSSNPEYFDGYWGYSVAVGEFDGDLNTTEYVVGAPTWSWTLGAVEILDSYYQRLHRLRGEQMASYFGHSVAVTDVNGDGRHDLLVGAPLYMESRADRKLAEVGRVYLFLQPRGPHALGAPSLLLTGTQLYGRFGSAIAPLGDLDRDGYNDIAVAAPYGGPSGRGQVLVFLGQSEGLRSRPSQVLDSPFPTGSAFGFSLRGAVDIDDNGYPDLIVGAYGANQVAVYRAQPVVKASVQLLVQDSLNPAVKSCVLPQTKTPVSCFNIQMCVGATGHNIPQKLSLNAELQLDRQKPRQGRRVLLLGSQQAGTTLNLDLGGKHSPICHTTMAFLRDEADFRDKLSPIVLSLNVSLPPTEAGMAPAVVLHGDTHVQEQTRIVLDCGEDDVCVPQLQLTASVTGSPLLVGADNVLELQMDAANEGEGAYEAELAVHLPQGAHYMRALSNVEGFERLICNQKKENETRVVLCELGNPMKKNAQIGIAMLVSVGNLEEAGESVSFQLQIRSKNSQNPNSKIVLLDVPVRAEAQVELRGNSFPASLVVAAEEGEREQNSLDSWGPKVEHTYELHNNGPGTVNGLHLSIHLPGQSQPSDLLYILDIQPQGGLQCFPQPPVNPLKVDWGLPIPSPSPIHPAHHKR
Chain of Integrin alpha-IIb/beta-3 (P08514 891-1039 limits assumed): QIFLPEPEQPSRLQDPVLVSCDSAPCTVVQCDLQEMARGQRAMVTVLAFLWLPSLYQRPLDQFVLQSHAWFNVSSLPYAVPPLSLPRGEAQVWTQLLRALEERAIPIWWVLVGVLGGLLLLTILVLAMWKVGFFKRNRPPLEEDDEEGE
Chain of Integrin alpha-V/beta-5 (P06756 31-889 limits assumed): as the sequence (P06756 31-889 limits assumed) above
Chain of Integrin alpha-V/beta-5 (P06756 891-1048 limits assumed): as the sequence (P06756 891-1048 limits assumed) above
Chain of Integrin alpha-V/beta-5 (P18084 24-799 limits assumed): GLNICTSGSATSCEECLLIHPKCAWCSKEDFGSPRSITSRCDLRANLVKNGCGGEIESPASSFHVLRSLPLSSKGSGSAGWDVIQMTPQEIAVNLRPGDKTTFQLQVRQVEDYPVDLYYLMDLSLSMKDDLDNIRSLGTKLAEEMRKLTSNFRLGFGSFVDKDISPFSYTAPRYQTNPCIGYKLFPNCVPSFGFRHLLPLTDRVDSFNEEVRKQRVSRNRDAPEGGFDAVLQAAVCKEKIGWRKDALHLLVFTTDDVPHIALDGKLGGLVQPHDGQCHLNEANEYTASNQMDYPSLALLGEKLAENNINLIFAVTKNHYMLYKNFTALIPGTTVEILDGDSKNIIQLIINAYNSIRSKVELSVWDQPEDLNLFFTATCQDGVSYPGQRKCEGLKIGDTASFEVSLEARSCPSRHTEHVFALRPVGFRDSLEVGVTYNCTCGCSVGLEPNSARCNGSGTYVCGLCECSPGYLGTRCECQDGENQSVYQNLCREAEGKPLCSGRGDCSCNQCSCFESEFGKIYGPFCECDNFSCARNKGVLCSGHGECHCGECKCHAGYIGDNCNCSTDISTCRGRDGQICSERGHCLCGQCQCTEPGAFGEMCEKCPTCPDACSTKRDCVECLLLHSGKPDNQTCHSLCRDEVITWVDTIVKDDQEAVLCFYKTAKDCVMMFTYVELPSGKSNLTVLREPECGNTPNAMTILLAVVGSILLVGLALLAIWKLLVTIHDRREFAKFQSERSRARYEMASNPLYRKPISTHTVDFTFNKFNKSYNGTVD

One may read the bioavailability as the share of a dose that reaches the circulation, judged against a reference dose that is usually intravenous. High values mean much systemic uptake, low ones little systemic uptake. In general, IC50 refers to the midpoint of a concentration-inhibition curve. A low value points to inhibition by little substance. Consider `O=C(O)C[C@H](c1cnc2ccccc2c1)C1CCN(C(=O)CCCc2ccc3c(n2)NCCC3)CC1`, for which the bioavailability in [1] worked out at 1%. In addition, the IC50 at Integrin alpha-V/beta-5 came to 0.036 µM; in data set [2] it was 0.87 µM; on Integrin alpha-V/beta-3, 0.0005 µM.

As usually defined, the half-life is the time needed for the level to fall by half in the phase considered. High values mean slow loss, low ones fast loss. Broadly, the Cmax is the maximum level reached in the sampled fluid or tissue. Turning to `O=C(O)C[C@@H](CC1CCN(C(=O)CCc2ccc3c(n2)NCCC3)CC1)c1cnc2ccccc2c1`, in [3], the half-life was 3 h. Besides, in data set [1], the bioavailability was found to be 4%. In addition, the half-maximal inhibitory concentration (IC50) was 0.0022 µM at Integrin alpha-V/beta-5, 1.1 µM in data set [2] and 0.0008 µM on Integrin alpha-V/beta-3. The compound also yielded a Cmax in data set [4] (plasma) of 0.5 µM.

As for `O=C(O)C[C@H](NC(=O)C1CCN(C(=O)CCc2ccc3c(n2)NCCC3)CC1)c1cnc2ccccc2c1`, the results for the IC50 (at Integrin alpha-V/beta-5; in [2]; on Integrin alpha-V/beta-3) were 0.27 µM, 2.9 µM and 0.0026 µM, respectively.

`O=C(O)C[C@H](NC(=O)C1CCN(C(=O)CCCNC2=NCCN2)CC1)c1cnc2ccccc2c1`: the half-life in data set [3] was 7 h. Moreover, the bioavailability in [1] was found to be 4%. Moreover, the values for the IC50 (at Integrin alpha-V/beta-5; in data set [2]; at Integrin alpha-V/beta-3) were 0.47 µM, 0.17 µM and 0.0036 µM, respectively. The same compound yielded a Cmax in data set [4] (plasma) of 0.8 µM.

As for `O=C(O)C[C@@H]1Cc2ccc(OCCCNc3ccccn3)cc2Cc2ccccc21`, the figures for the IC50 (at Integrin alpha-V/beta-5; in [2]; on Integrin alpha-V/beta-3) were 0.0029 µM, 1.2 µM and 0.004 µM, respectively.

Turning to `O=C(O)C[C@@H](C1CCN(C(=O)CCCc2ccc3c(n2)NCCC3)CC1)C1CNc2ccccc2C1` (mixture of isomers), the F in data set [1] amounted to 100%. Also, the concentration for half-maximal inhibition (IC50) at Integrin alpha-V/beta-5 came to 0.26 µM; in data set [2] it was 15 µM; at Integrin alpha-V/beta-3 it was 0.0037 µM.

The term Tmax denotes the time from dosing to the highest level. Turning to `O=C(O)CC(CC1CCN(C(=O)CCc2ccc3c(n2)NCCC3)CC1)C1CNc2ccccc2C1` (racemic), the Tmax in data set [5] is 2 h. The same compound displayed a Cmax in data set [6] of 21 µM. In addition, the half-maximal inhibitory concentration (IC50) in [2] was determined as 14 µM.

With `CN1CC(C(CC(=O)O)CC2CCN(C(=O)CCc3ccc4c(n3)NCCC4)CC2)Cc2ccccc21` (racemic), the IC50 at Integrin alpha-V/beta-5 is 0.18 µM; in data set [2], above 50 µM; on Integrin alpha-V/beta-3, 0.049 µM.

On to `O=C(O)C[C@@H](C1CCN(C(=O)CCCc2ccc3c(n2)NCCC3)CC1)C1CNc2ccccc2C1` (single isomer, unassigned; isomer b), for which the IC50 on Integrin alpha-V/beta-5 was 2.5 µM; in [2] it was above 50 µM; at Integrin alpha-V/beta-3, 0.07 µM.

For `O=C(O)C[C@@H](C1CCN(C(=O)CCCc2ccc3c(n2)NCCC3)CC1)C1CNc2ccccc2C1` (single isomer, unassigned; isomer d), the F in data set [1] is given as 52%. Further, the concentration for half-maximal inhibition (IC50) at Integrin alpha-V/beta-5 amounted to 0.16 µM; in data set [2] it was 17 µM; at Integrin alpha-V/beta-3 it was 0.0054 µM. Also, in data set [4] (in vivo), the concentration peaked (Cmax) at 58 µM. The T1/2 in [7] is 1 h.

As to `O=C(O)C[C@@H](CC1CCN(C(=O)CCc2ccc3c(n2)NCCC3)CC1)c1cnc2c(c1)CCCC2` (stereo in doubt; 28), in [1], the F is given as 0%. Moreover, the results for the IC50 (at Integrin alpha-V/beta-5; in data set [2]; on Integrin alpha-V/beta-3) were 0.011 µM, 3 µM and 0.0016 µM, respectively.

Turning to `COc1ccc([C@@H](CC(=O)O)CC2CCN(C(=O)CCc3ccc4c(n3)NCCC4)CC2)cn1` (stereo in doubt; 34), the F in [1] came out at 8%. Besides, the IC50 on Integrin alpha-V/beta-5 came out at 0.0027 µM; in [2], 6.1 µM; at Integrin alpha-V/beta-3, 0.0007 µM. In [4] (in vivo), the peak level (Cmax) was 0.9 µM.

In [3], `COc1ccc([C@@H](CC(=O)O)CC2CCN(C(=O)CCc3ccc4c(n3)NCCC4)CC2)cn1` (stereo in doubt; form 1) had a half-life of 2 h. The F in [1] is 2%. Moreover, the half-inhibitory concentration (IC50) on Integrin alpha-V/beta-5 turned out to be 0.0031 µM; in [2], 1.8 µM; at Integrin alpha-V/beta-3, 0.0004 µM. In [4] (in vivo), this compound came in with a peak concentration (Cmax) of 0.1 µM.

In data set [3], `O=C(O)C[C@@H](C1CCN(C(=O)CCCc2ccc3c(n2)NCCC3)CC1)C1CNc2ccccc2C1` (stereo in doubt; form 1) gave a half-life of 2 h. Besides, the F in data set [1] came to 46%. The results for the IC50 (on Integrin alpha-V/beta-5; in [2]; at Integrin alpha-V/beta-3) were 0.044 µM, 13 µM and 0.0016 µM, respectively. This compound also registered a Cmax in data set [4] (in vivo) of 8 µM.

With `O=C(O)C[C@@H](CC1CCN(C(=O)CCc2ccc3c(n2)NCCC3)CC1)c1cnc2c(c1)CCCC2` (stereo in doubt; form 1), the IC50 was 1 µM at Integrin alpha-V/beta-5, above 50 µM in data set [2] and 0.026 µM at Integrin alpha-V/beta-3.

In the case of `COc1ccc([C@@H](CC(=O)O)CC2CCN(C(=O)CCc3ccc4c(n3)NCCC4)CC2)cn1` (stereo in doubt; form 2), the concentration for half-maximal inhibition (IC50) on Integrin alpha-V/beta-5 is 0.098 µM; in data set [2], above 50 µM; at Integrin alpha-V/beta-3, 0.016 µM.

Consider `O=C(O)C[C@@H](C1CCN(C(=O)CCCc2ccc3c(n2)NCCC3)CC1)C1CNc2ccccc2C1` (stereo in doubt; form 2), for which the IC50 at Integrin alpha-V/beta-5 was 1.5 µM; in [2], above 50 µM; at Integrin alpha-V/beta-3 it was 0.1 µM.

Take `O=C(O)C[C@@H](CC1CCN(C(=O)CCc2ccc3c(n2)NCCC3)CC1)c1cnc2c(c1)CCCC2` (stereo in doubt; form 4): the results for the IC50 (on Integrin alpha-V/beta-5; in data set [2]; on Integrin alpha-V/beta-3) were 2.2 µM, above 50 µM and 0.052 µM, respectively.
